Measured values published in ChEMBL document CHEMBL5724801, “EUbOPEN Chemogenomics Library - Multiplex” (2024).
“And” between values parts separate entries of the source, which are not always exact repeats. Equal entries are not always repeated.

Test system: U2OS
Assay: Multiplex assay against U2OS
Format: toxicity, cell-based
Conditions: human
In short: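 Phenotypes for tubulin, mitochondrial mass and membrane permeability are expressed as per cents of healthy-nucleus cells. Cells were stained live at seeding with Hoechst33342, BioTracker Green Microtubule Cytoskeleton Dye, MitoTracker Red and Annexin V Alexa Fluor 680, then imaged after compound addition on a CQ1 microscope at 37°C and 5% CO2. Machine-learning gating in CellPathfinder separated Hoechst high-intensity objects from normal cells, divided normal cells by nuclear state (healthy, pyknosed, fragmented) and divided pyknosed cells into mitotic or apoptotic.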

[1] = 12 h, 1 µM, compound concentration 1 uM
[2] = 12 h, 10 µM, compound concentration 10 uM
[3] = 24 h, 1 µM, compound concentration 1 uM
[4] = 24 h, 10 µM, compound concentration 10 uM
[5] = 48 h, 1 µM, compound concentration 1 uM
[6] = 48 h, 10 µM, compound concentration 10 uM

CN1CCN(c2nc3cc(C(F)(F)F)ccc3n3cccc23)CC1.O=C(O)/C=C\C(=O)O.O=C(O)/C=C\C(=O)O
Population Apoptotic (%) [1]: 77% and 100% | Population Fragmented Nuclei (%) [1]: 17% and 18% | Population Healthy Nuclei (%) [1]: 75% and 73% | Population Hoechst High Intensity Objects (%) [1]: 1% and 0% | Population Membrane Permeable-Phenotype (%) [1]: 4% and 8% | Population Mitochondria Different-Phenotype (%) [1]: 0% and 2% | Population Mitotic Cells (%) [1]: 22% and 0% | Population Normal (%) [1]: 98% and 99% | Population Pyknosed Nuclei (%) [1]: 6% and 8% | Population Tubulin-Different-Phenotype (%) [1]: 1% and 3% | Total Cell Count [1]: 266 and 111 | Population Apoptotic (%) [2]: 66% and 88% | Population Fragmented Nuclei (%) [2]: 31% and 25% | Population Healthy Nuclei (%) [2]: 53% and 68% | Population Hoechst High Intensity Objects (%) [2]: 1% and 2% | Population Membrane Permeable-Phenotype (%) [2]: 18% and 13% | Population Mitochondria Different-Phenotype (%) [2]: 45% and 41% | Population Mitotic Cells (%) [2]: 33% and 11% | Population Normal (%) [2]: 98% and 97% | Population Pyknosed Nuclei (%) [2]: 15% and 6% | Population Tubulin-Different-Phenotype (%) [2]: 19% and 21% | Total Cell Count [2]: 218 and 135 | Population Apoptotic (%) [3]: 85% and 92% | Population Fragmented Nuclei (%) [3]: 17% and 13% | Population Healthy Nuclei (%) [3]: 73% and 77% | Population Hoechst High Intensity Objects (%) [3]: 2% and 0% | Population Membrane Permeable-Phenotype (%) [3]: 5% and 8% | Population Mitochondria Different-Phenotype (%) [3]: 1% and 4% | Population Mitotic Cells (%) [3]: 14% and 7% | Population Normal (%) [3]: 97% and 99% | Population Pyknosed Nuclei (%) [3]: 9% | Population Tubulin-Different-Phenotype (%) [3]: 3% and 4% | Total Cell Count [3]: 300 and 136 | Population Apoptotic (%) [4]: 76% and 78% | Population Fragmented Nuclei (%) [4]: 31% and 19% | Population Healthy Nuclei (%) [4]: 57% and 71% | Population Hoechst High Intensity Objects (%) [4]: 3% | Population Membrane Permeable-Phenotype (%) [4]: 16% and 17% | Population Mitochondria Different-Phenotype (%) [4]: 41% and 36% | Population Mitotic Cells (%) [4]: 24% and 21% | Population Normal (%) [4]: 96% | Population Pyknosed Nuclei (%) [4]: 10% and 9% | Population Tubulin-Different-Phenotype (%) [4]: 14% and 16% | Total Cell Count [4]: 244 and 156 | Population Apoptotic (%) [5]: 87% and 85% | Population Fragmented Nuclei (%) [5]: 14% and 17% | Population Healthy Nuclei (%) [5]: 77% and 75% | Population Hoechst High Intensity Objects (%) [5]: 2% and 1% | Population Membrane Permeable-Phenotype (%) [5]: 4% and 6% | Population Mitochondria Different-Phenotype (%) [5]: 0% and 5% | Population Mitotic Cells (%) [5]: 12% and 14% | Population Normal (%) [5]: 97% and 98% | Population Pyknosed Nuclei (%) [5]: 7% | Population Tubulin-Different-Phenotype (%) [5]: 2% and 3% | Total Cell Count [5]: 447 and 187 | Population Apoptotic (%) [6]: 78% and 81% | Population Fragmented Nuclei (%) [6]: 31% and 21% | Population Healthy Nuclei (%) [6]: 52% and 67% | Population Hoechst High Intensity Objects (%) [6]: 4% and 3% | Population Membrane Permeable-Phenotype (%) [6]: 16% and 10% | Population Mitochondria Different-Phenotype (%) [6]: 17% and 16% | Population Mitotic Cells (%) [6]: 21% and 18% | Population Normal (%) [6]: 95% and 96% | Population Pyknosed Nuclei (%) [6]: 16% and 11% | Population Tubulin-Different-Phenotype (%) [6]: 12% and 9% | Total Cell Count [6]: 299 and 202

CN(C)C(=O)Cn1cc(-c2ccc(-c3nnc4ccccn34)cc2)cn1
Population Apoptotic (%) [1]: 90% | Population Fragmented Nuclei (%) [1]: 25% and 22% | Population Healthy Nuclei (%) [1]: 66% and 68% | Population Hoechst High Intensity Objects (%) [1]: 1% and 0% | Population Membrane Permeable-Phenotype (%) [1]: 6% and 3% | Population Mitochondria Different-Phenotype (%) [1]: 1% and 6% | Population Mitotic Cells (%) [1]: 9% | Population Normal (%) [1]: 98% and 99% | Population Pyknosed Nuclei (%) [1]: 8% and 9% | Population Tubulin-Different-Phenotype (%) [1]: 3% and 4% | Total Cell Count [1]: 251 and 123 | Population Apoptotic (%) [2]: 95% and 90% | Population Fragmented Nuclei (%) [2]: 26% and 11% | Population Healthy Nuclei (%) [2]: 65% and 81% | Population Hoechst High Intensity Objects (%) [2]: 1% | Population Membrane Permeable-Phenotype (%) [2]: 4% | Population Mitochondria Different-Phenotype (%) [2]: 1% and 0% | Population Mitotic Cells (%) [2]: 4% and 10% | Population Normal (%) [2]: 98% | Population Pyknosed Nuclei (%) [2]: 7% | Population Tubulin-Different-Phenotype (%) [2]: 3% | Total Cell Count [2]: 298 and 140 | Population Apoptotic (%) [3]: 94% and 100% | Population Fragmented Nuclei (%) [3]: 22% and 17% | Population Healthy Nuclei (%) [3]: 71% and 74% | Population Hoechst High Intensity Objects (%) [3]: 0% | Population Membrane Permeable-Phenotype (%) [3]: 4% and 7% | Population Mitochondria Different-Phenotype (%) [3]: 2% and 7% | Population Mitotic Cells (%) [3]: 5% and 0% | Population Normal (%) [3]: 99% and 100% | Population Pyknosed Nuclei (%) [3]: 5% and 8% | Population Tubulin-Different-Phenotype (%) [3]: 1% and 4% | Total Cell Count [3]: 315 and 131 | Population Apoptotic (%) [4]: 86% and 87% | Population Fragmented Nuclei (%) [4]: 22% and 10% | Population Healthy Nuclei (%) [4]: 66% and 85% | Population Hoechst High Intensity Objects (%) [4]: 2% and 1% | Population Membrane Permeable-Phenotype (%) [4]: 4% and 7% | Population Mitochondria Different-Phenotype (%) [4]: 1% | Population Mitotic Cells (%) [4]: 13% and 12% | Population Normal (%) [4]: 97% and 98% | Population Pyknosed Nuclei (%) [4]: 11% and 4% | Population Tubulin-Different-Phenotype (%) [4]: 2% and 3% | Total Cell Count [4]: 333 and 180 | Population Apoptotic (%) [5]: 87% and 93% | Population Fragmented Nuclei (%) [5]: 16% and 11% | Population Healthy Nuclei (%) [5]: 75% and 67% | Population Hoechst High Intensity Objects (%) [5]: 2% | Population Membrane Permeable-Phenotype (%) [5]: 4% and 7% | Population Mitochondria Different-Phenotype (%) [5]: 2% and 3% | Population Mitotic Cells (%) [5]: 12% and 6% | Population Normal (%) [5]: 97% | Population Pyknosed Nuclei (%) [5]: 7% and 20% | Population Tubulin-Different-Phenotype (%) [5]: 1% and 3% | Total Cell Count [5]: 426 and 158 | Population Apoptotic (%) [6]: 95% and 85% | Population Fragmented Nuclei (%) [6]: 21% and 8% | Population Healthy Nuclei (%) [6]: 67% and 81% | Population Hoechst High Intensity Objects (%) [6]: 3% and 2% | Population Membrane Permeable-Phenotype (%) [6]: 8% and 6% | Population Mitochondria Different-Phenotype (%) [6]: 4% and 2% | Population Mitotic Cells (%) [6]: 4% and 14% | Population Normal (%) [6]: 96% and 97% | Population Pyknosed Nuclei (%) [6]: 11% and 9% | Population Tubulin-Different-Phenotype (%) [6]: 4% and 2% | Total Cell Count [6]: 418 and 284
